From ChEMBL document CHEMBL3227985, “N-Alkylated 2-aminotetralins: central dopamine-receptor stimulating activity” (J Med Chem, 1979)
Active and inactive are the calls of the source. The calls are words filed in the database; no cut-off is given here.

Tests used:
[1] = test system: Rattus norvegicus; assay: Central dopamine receptor stimulating activity in Sprague-Dawley rat assessed as reduction in DOPA accumulation in limbic region of brain at 2 umol/kg, sc by spectrophotometric method; assay type: functional; conditions: Limbic system
Outline: (§1)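 Male Sprague-Dawley rats (200-350 g), reserpinized. Compounds dissolved in saline immediately before use, neutral pH, 10 mL/kg, given sc over a dose range. Aromatic-L-amino-acid decarboxylase inhibited (100 mg/kg). Dopa and 5-HTP accumulation measured spectrophotometrically in striatum, limbic forebrain and remaining hemispheral portions. ED50 = dose giving 50% of maximal reduction versus control portions, estimated from dose-response curves. Experiments run 9–12 a.m.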

[2] = test system: Rattus norvegicus; assay: Central noradrenaline receptor stimulating activity in Sprague-Dawley rat assessed as reduction in DOPA accumulation in hemispheral portion of cerebrum at 2 umol/kg, sc by spectrophotometric method; assay type: functional, organism-based; outline: as §1
[3] = test system: Rattus norvegicus; assay: Central serotonin receptor stimulating activity in Sprague-Dawley rat assessed as reduction in 5-HTP accumulation in limbic region of brain at 2 umol/kg, sc by spectrophotometric method; assay type: functional, organism-based; conditions: Limbic system; outline: as §1
[4] = test system: Rattus norvegicus; assay: Central serotonin receptor stimulating activity in Sprague-Dawley rat assessed as reduction in 5-HTP accumulation in striatum of brain at 2 umol/kg, sc by spectrophotometric method; assay type: functional, organism-based; outline: as §1
[5] = test system: Rattus norvegicus; assay: Central serotonin receptor stimulating activity in Sprague-Dawley rat assessed as reduction in 5-HTP accumulation in hemispheral portion of cerebrum at 2 umol/kg, sc by spectrophotometric method; assay type: functional, organism-based; outline: as §1
[6] = test system: Rattus norvegicus; assay: Toxicity in sc dosed Sprague-Dawley rat assessed as gross behaviour at ED50; assay type: organism-based; conditions: in vivo
[7] = test system: Rattus norvegicus; assay: Central dopamine receptor stimulating activity in Sprague-Dawley rat assessed as reduction in DOPA accumulation in striatum of brain at 2 umol/kg, sc by spectrophotometric method; assay type: functional; outline: as §1
[8] = test system: Rattus norvegicus; assay: Central dopamine receptor stimulating activity in reserpenized Sprague-Dawley rat assessed as duration of action of motor activity at 2 umol/kg, sc measured 6 hrs post-reserpine challenge by motility meter analysis; assay type: functional
Outline: (§2)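 Male Sprague-Dawley rats (200-350 g) given reserpine 10 mg/kg ip 6 h before testing. Drug in saline, 2 µmol/kg sc in the neck. Rats then placed singly in photocell motility meters. Counts recorded per 5-min period until effect ceased (<10 counts/5 min), giving duration and AUC. Means of four to six recordings. Testing 1–6 p.m.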

[9] = test system: Rattus norvegicus; assay: Central dopamine receptor stimulating activity in reserpenized Sprague-Dawley rat assessed as latency period of motor activity at 2 umol/kg, sc measured 6 hrs post-reserpine challenge by motility meter analysis; assay type: functional; outline: as §2

Structure (SMILES)	ED50 [1]	Activity [2]	Activity [3]	Activity [4]	Activity [5]	Activity [6]	ED50 [7]	Time [8]	Time [9]
Br.CCCCNC1CCc2c(O)cccc2C1 (stereo not drawn)	> 5 µmol/kg	inactive	inactive	inactive	inactive	Non-toxic	–	–	–
Br.Oc1cccc2c1CCC(N1CCCCC1)C2 (stereo not drawn)	> 5 µmol/kg	inactive	inactive	inactive	inactive	Non-toxic	–	–	–
Br.CCCNC1CCc2c(O)cccc2C1 (stereo not drawn)	0.04 µmol/kg	inactive	inactive	inactive	inactive	Non-toxic	0.046 µmol/kg	45 min	0 min
CCCN(CCC)C1CCc2c(cccc2OC)C1.Cl (stereo not drawn)	0.013 µmol/kg	inactive	inactive	inactive	inactive	Non-toxic	0.018 µmol/kg	122 min	15 min
Br.CCN(CC)C1CCc2c(O)cccc2C1 (stereo not drawn)	0.077 µmol/kg	inactive	inactive	inactive	inactive	Non-toxic	0.071 µmol/kg	54 min	0 min
CCCN(CCc1ccccc1)C1CCc2c(cccc2OC)C1.Cl (stereo not drawn)	0.29 µmol/kg	inactive	inactive	inactive	inactive	Non-toxic	0.24 µmol/kg	–	–
CCCN(C(C)C)C1CCc2c(cccc2OC)C1.Cl (stereo not drawn)	–	inactive	inactive	inactive	inactive	Non-toxic	–	–	–
CCCN(CCC)C1CCc2c(ccc(OC)c2OC)C1.Cl (stereo not drawn)	0.057 µmol/kg	inactive	inactive	inactive	inactive	Non-toxic	0.058 µmol/kg	–	–
COc1cccc2c1CCC(N)C2.Cl (stereo not drawn)	–	inactive	inactive	inactive	inactive	Non-toxic	–	–	–
CCN(CC)C1CCc2c(cccc2OC)C1.Cl (stereo not drawn)	–	inactive	inactive	inactive	inactive	Non-toxic	–	–	–
Br.CCCCN(CCCC)C1CCc2c(O)cccc2C1 (stereo not drawn)	2.9 µmol/kg	inactive	inactive	inactive	inactive	Non-toxic	2.7 µmol/kg	–	–
Br.CCN(C)C1CCc2c(O)cccc2C1 (stereo not drawn)	0.074 µmol/kg	inactive	inactive	inactive	inactive	Non-toxic	0.053 µmol/kg	31 min	3 min
CCCCN(CC)C1CCc2c(cccc2OC)C1.Cl (stereo not drawn)	0.068 µmol/kg	inactive	inactive	inactive	inactive	Non-toxic	0.079 µmol/kg	140 min	16 min
CCCCN(CCC)C1CCc2c(cccc2OC)C1.Cl (stereo not drawn)	0.04 µmol/kg	inactive	inactive	inactive	inactive	Non-toxic	0.036 µmol/kg	106 min	14 min
COc1cccc2c1CCC(NC(C)C)C2.Cl (stereo not drawn)	> 5 µmol/kg	inactive	inactive	inactive	inactive	Non-toxic	–	–	–
Br.CCNC1CCc2c(O)cccc2C1 (stereo not drawn)	0.072 µmol/kg	inactive	inactive	inactive	inactive	Non-toxic	0.066 µmol/kg	50 min	3 min
COc1cccc2c1CCC(N(C)C)C2.Cl (stereo not drawn)	–	inactive	inactive	inactive	inactive	Non-toxic	–	–	–
CCCN(CC(C)(C)C)C1CCc2c(O)cccc2C1.Cl (stereo not drawn)	0.2 µmol/kg	inactive	inactive	inactive	inactive	Non-toxic	0.12 µmol/kg	68 min	9 min

Structure (SMILES)	ED50 [1]	Activity [2]	Activity [3]	Activity [4]	Activity [5]	Activity [6]	ED50 [7]	Time [8]	Time [9]
Br.CCCCCNC1CCc2c(O)cccc2C1 (stereo not drawn)	> 5 µmol/kg	inactive	inactive	inactive	inactive	Non-toxic	–	–	–
CCNC1CCc2c(cccc2OC)C1.Cl (stereo not drawn)	–	inactive	inactive	inactive	inactive	Non-toxic	–	–	–
CCN(C)C1CCc2c(cccc2OC)C1.Cl (stereo not drawn)	–	inactive	inactive	inactive	inactive	Non-toxic	–	–	–
Br.NC1CCc2c(O)cccc2C1 (stereo not drawn)	> 5 µmol/kg	inactive	inactive	inactive	inactive	Non-toxic	–	–	–
CCCCCN(CCC)C1CCc2c(O)cccc2C1.Cl (stereo not drawn)	0.01 µmol/kg	inactive	inactive	inactive	inactive	Non-toxic	0.019 µmol/kg	75 min	0 min
CCCN(CC(C)(C)C)C1CCc2c(cccc2OC)C1.Cl (stereo not drawn)	0.19 µmol/kg	inactive	inactive	inactive	inactive	Non-toxic	0.19 µmol/kg	–	–
CCCCCNC1CCc2c(cccc2OC)C1.Cl (stereo not drawn)	–	inactive	inactive	inactive	inactive	Non-toxic	–	–	–
Br.CN(C)C1CCc2c(O)cccc2C1 (stereo not drawn)	0.39 µmol/kg	inactive	inactive	inactive	inactive	Non-toxic	0.19 µmol/kg	–	–
Br.CCCCCN(C)C1CCc2c(O)cccc2C1 (stereo not drawn)	0.37 µmol/kg	inactive	inactive	inactive	inactive	Non-toxic	0.28 µmol/kg	–	–
CCCNC1CCc2c(cccc2OC)C1.Cl (stereo not drawn)	0.37 µmol/kg	inactive	inactive	inactive	inactive	Non-toxic	0.43 µmol/kg	–	–
CCCCCN(C)C1CCc2c(cccc2OC)C1.Cl (stereo not drawn)	–	inactive	inactive	inactive	inactive	Non-toxic	–	–	–
CNC1CCc2c(cccc2OC)C1.Cl (stereo not drawn)	–	inactive	inactive	inactive	inactive	Non-toxic	–	–	–
COc1cccc2c1CCC(N1CCCCC1)C2.Cl (stereo not drawn)	–	inactive	inactive	inactive	inactive	Non-toxic	–	–	–
Br.CNC1CCc2c(O)cccc2C1 (stereo not drawn)	1.1 µmol/kg	inactive	inactive	inactive	inactive	Non-toxic	1.2 µmol/kg	–	–
CCCCNC1CCc2c(cccc2OC)C1.Cl (stereo not drawn)	–	inactive	inactive	inactive	inactive	Non-toxic	–	–	–
Br.CC(C)NC1CCc2c(O)cccc2C1 (stereo not drawn)	> 5 µmol/kg	inactive	inactive	inactive	inactive	Non-toxic	–	–	–
CCCCN(CCCC)C1CCc2c(cccc2OC)C1.Cl (stereo not drawn)	–	inactive	inactive	inactive	inactive	Non-toxic	–	–	–
